Results published in ChEMBL document CHEMBL4024803, “New Steroidal 4-Aminoquinolines Antagonize Botulinum Neurotoxin Serotype A in Mouse Embryonic Stem Cell Derived Motor Neurons in Postintoxication Model” (J Med Chem, 2018).

What was measured:
[1] = Distribution co-efficient, log D of the compound at pH 10 by reversed-phase thin-layer chromatographic method; type: physicochemical; conditions: buffer
Summary of the method: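 Reversed-phase thin-layer chromatography at pH 10, mobile phase acetone/NH3/H2O (85/5/10).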

[2] = target: Botulinum neurotoxin type A (Clostridium botulinum) (UniProt P0DPI0); experiment: Inhibition of Clostridium botulinum BoNT/A holotoxin-mediated SNAP-25 cleavage in mouse HBG3 cell-derived motor neurons assessed as full length of SNAP-25 at 10 uM preincubated for 30 mins followed by intoxication measured after 4 hrs by Western blot method relative to control; set-up: scale not given: the % may be the effect or the level left
[3] = target: Botulinum neurotoxin type A (Clostridium botulinum) (UniProt P0DPI0); experiment: (§1) Inhibition of Clostridium botulinum BoNT/A light chain using P39 as substrate preincubated for 10 mins followed by substrate addition measured after 10 mins by HPLC method
[4] = target: Botulinum neurotoxin type A (Clostridium botulinum, UniProt P0DPI0); experiment: as §1
[5] = target: Botulinum neurotoxin type A (Clostridium botulinum) (UniProt P0DPI0); experiment: Inhibition of Clostridium botulinum BoNT/A holotoxin-mediated SNAP-25 cleavage in mouse HBG3 cell-derived motor neurons assessed as full length of SNAP-25 at 20 uM preincubated for 30 mins followed by intoxication measured after 4 hrs by Western blot method relative to control; set-up: scale not given: the % may be the effect or the level left
[6] = target: Botulinum neurotoxin type A (Clostridium botulinum) (UniProt P0DPI0); experiment: Inhibition of Clostridium botulinum BoNT/A light chain at 20 uM using P39 as substrate preincubated for 10 mins followed by substrate addition measured after 10 mins by HPLC method relative to control
Summary of the method: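 Purified BoNT/A light chain (20 nM) with 0.2 mg/mL BSA in 50 mM HEPES pH 7.4, preincubated with compound for 10 min at room temperature. Cleavage fragments were separated by reversed-phase HPLC (214/280 nm). Percent inhibition was taken from fragment peak areas with vs without compound. Mean of three experiments.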

[7] = target: Botulinum neurotoxin type A (Clostridium botulinum) (UniProt P0DPI0); experiment: Inhibition of Clostridium botulinum BoNT/A holotoxin-mediated SNAP-25 cleavage in mouse HBG3 cell-derived motor neurons preincubated for 30 mins followed by intoxication measured after 4 hrs by Western blot method

## CC(CCCNCc1ccc(-c2csc3ccc(C#N)cc23)cc1)Nc1ccnc2ccccc12 (stereo not given)
[1]
  chromatographic logD: 3.67
[2]
  Activity: 34%
[3]
  inhibition: Dose-dependent effect
[4]
  IC50: 10.2 µM
[5]
  Activity: 53%
[6]
  inhibition: 61%
[7]
  inhibition: Dose-dependent effect

## N#Cc1ccc(-c2ccc(-c3ccc(CNCCCCCCCCNc4ccnc5cc(Cl)ccc45)cc3)s2)cc1
[6]
  inhibition: 14%

## Fc1ccc2scc(-c3ccc(CNCCCCCCNc4ccnc5ccccc45)cc3)c2c1
[6]
  inhibition: 56%

## N#Cc1ccc2scc(-c3ccc(CNCCCCNc4ccnc5ccccc45)cc3)c2c1
[1]
  chromatographic logD: 3.67
[2]
  Activity: 21%
[3]
  inhibition: Dose-dependent effect
[4]
  IC50: 4.6 µM
[5]
  Activity: 26%
[6]
  inhibition: 84%
[7]
  inhibition: Dose-dependent effect

## CC(CCN(C)CC12CC3CC(CC(C3)C1)C2)Nc1ccnc2ccccc12 (stereo not given)
[2]
  Activity: 47%
[3]
  inhibition: Dose-dependent effect
[4]
  IC50: 5.2 µM
[5]
  Activity: 46%
[6]
  inhibition: 51%
[7]
  inhibition: Dose-dependent effect

## CC(CCCN(C)Cc1ccc(-c2csc3ccc(F)cc23)cc1)Nc1ccnc2ccccc12 (stereo not given)
[6]
  inhibition: 48%

## CN(CCCNc1ccnc2ccccc12)CC12CC3CC(CC(C3)C1)C2
[2]
  Activity: 30%
[5]
  Activity: 31%
[6]
  inhibition: 30%
[7]
  inhibition: Dose-dependent effect

## CN(CCCCNc1ccnc2ccccc12)Cc1ccc(-c2csc3ccc(F)cc23)cc1
[1]
  chromatographic logD: 3.98
[2]
  Activity: 44%
[5]
  Activity: 55%
[6]
  inhibition: 46%
[7]
  inhibition: Dose-dependent effect

## CC(CCNCC12CC3CC(CC(C3)C1)C2)Nc1c(F)cnc2ccccc12 (stereo not given)
[1]
  chromatographic logD: 3.09
[2]
  Activity: 24%
[5]
  Activity: 23%
[7]
  inhibition: Dose-dependent effect

## N#Cc1ccc(-c2ccc(-c3ccc(CNCCNc4ccnc5cc(Cl)ccc45)cc3)s2)cc1
[6]
  inhibition: 36%

## N#Cc1ccc2c(-c3ccc(CNCCCCNc4ccnc5ccccc45)cc3)csc2c1
[6]
  inhibition: 23%

## Fc1ccc2scc(-c3ccc(CNCCCCNc4ccnc5ccccc45)cc3)c2c1
[6]
  inhibition: 34%

## CC(CCNCCC12CC3CC(CC(C3)C1)C2)Nc1ccnc2cc(Cl)ccc12 (stereo not given)
[6]
  inhibition: 64%

## CC(CCNCC12CC3CC(CC(C3)C1)C2)Nc1c(F)cnc2cc(Cl)ccc12 (stereo not given)
[1]
  chromatographic logD: 3.24
[2]
  Activity: 31%
[5]
  Activity: 35%
[6]
  inhibition: 15%
[7]
  inhibition: Dose-dependent effect

## CN(CCCNc1ccnc2ccccc12)CCC12CC3CC(CC(C3)C1)C2
[6]
  inhibition: 31%

## N#Cc1ccc2c(-c3ccc(CNCCCCCCNc4ccnc5ccccc45)cc3)csc2c1
[6]
  inhibition: 8%

## CN(CCCCCCNc1ccnc2ccccc12)Cc1ccc(-c2ccc(-c3ccc(C#N)cc3)s2)cc1
[6]
  inhibition: 55%

## CC(CCNCCC12CC3CC(CC(C3)C1)C2)Nc1c(F)cnc2ccccc12 (stereo not given)
[1]
  chromatographic logD: 4.13
[2]
  Activity: 30%
[5]
  Activity: 32%
[7]
  inhibition: Dose-dependent effect

## N#Cc1ccc(-c2ccc(-c3ccc(CNCCCCCCNc4ccnc5cc(Cl)ccc45)cc3)s2)cc1
[6]
  inhibition: 30%

## CC(CCNCCC12CC3CC(CC(C3)C1)C2)Nc1ccnc2ccccc12 (stereo not given)
[6]
  inhibition: 42%

## CC(=O)O[C@H]1C[C@H]2[C@@H]([C@H](OC(C)=O)C[C@@H]3C[C@H](N)CC[C@@]32C)[C@@H]2CC[C@H]([C@H](C)CCCNCCCC(=O)Nc3ccnc4cc(Cl)ccc34)[C@@]12C
[6]
  inhibition: 37%

## CC(CCNCCC12CC3CC(CC(C3)C1)C2)Nc1c(F)cnc2cc(Cl)ccc12 (stereo not given)
[1]
  chromatographic logD: 4.33
[2]
  Activity: 30%
[5]
  Activity: 29%
[6]
  inhibition: 2%
[7]
  inhibition: Dose-dependent effect

## CC(CCNc1ccnc2ccccc12)NCCC12CC3CC(CC(C3)C1)C2 (stereo not given)
[2]
  Activity: 23%
[5]
  Activity: 24%
[7]
  inhibition: Dose-dependent effect

## C#Cc1ccc(-c2ccc(-c3ccc(CNCCNc4ccnc5cc(Cl)ccc45)cc3)s2)cc1
[6]
  inhibition: 19%

## C#Cc1ccc(-c2ccc(-c3ccc(CNCCCCCCCCNc4ccnc5ccccc45)cc3)s2)cc1
[6]
  inhibition: 53%
